Compound activity deposited in PubChem BioAssay by several laboratories.
In the library only some 3.3% were active in any assay of this set; here they are far more common.
HIV Rev-RRE inh: HIV Rev-RRE protein-RNA interaction inhibition; Rev peptide-RRE RNA binding, FRET; inhibition, % at 8 µM; 97,000 compounds, 0.79% hits; AID 704;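 active = inhibition above the screen-wide mean plus 3 SD, cut at about 35% in these data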
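Material: labelled RRE RNA duplex and labelled Rev peptide / Buffer or medium: HEPES pH 7.5 salt buffer with EDTA / Compound dosing: single point, 8 µM final nominal compound concentration / Benchmarks: DMSO low control, neomycin B high control / Timing: 5 min preincubation and 15 min binding, 25 °C / Technique: FRET fluorescence readout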
IL1B NFkB inh: blocks IL-1B driven NFkB nuclear translocation in HUVEC cells. HUVEC IL-1B NFkB p65 nuclear translocation imaging. inhibition, % at 2 µM. 94,000 compounds, 0.43% hits;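 active = inhibition above about 30% together with a positive call from visual inspection of the well image, limit read from the data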;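 also: nuclear over cytoplasmic p65 intensity ratio measured by imaging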
HUVEC tox IL1B: toxic to HUVEC cells under IL-1B stimulation | 94,000 compounds, 0.41% hits | cell count reduction, % at 2 µM | HUVEC cell count loss, Hoechst imaging, IL-1B stimulated | AID 845;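 active = cell count reduction more than 3 SD above the screen-wide mean, cut at about 70% in these data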
Measles CPE: protection of cells from measles virus; AID 841; protection (pct of control), % at 4 µM; Measles virus-infected cells, CPE protection, absorbance; 140,000 compounds, 1.5% hits; in the data active = protection mostly above about 24%, no sharp cut-off; inactive = mostly below about 26%
NFkB transloc pot: enhances IL-1B driven NFkB nuclear translocation | HUVEC IL-1B NFkB p65 nuclear translocation imaging | activation, % at 2 µM | 94,000 compounds, 0.3% hits;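 active = activation above 40%, about the mean plus 3 SD, also judged a hit on visual image review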;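 also: percent activation is computed from the nuclear over cytoplasmic p65 intensity ratio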
FAK blocker: blocks human focal adhesion kinase activity; inhibition, %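 (tested at 7 µM)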; Q05397; biochemical FAK kinase activity assay; 97,000 compounds, 0.84% hits; AID 727
FAK inh conf: FAK (human) inhibition confirmed | shares compounds with FAK blocker | FAK kinase biochemical inhibition assay | inhibition, % at 7 µM | 750 compounds, 28% hits | AID 794
A number is an active result; - = inactive; . = not tested or not shown; [ ] = another dose, or the depositor's remark. Rule as the data show it, unless noted: active = inhibition above about 19%; inactive = the rest.

SMILES | HIV Rev-RRE inh | IL1B NFkB inh | HUVEC tox IL1B | Measles CPE | NFkB transloc pot | FAK blocker | FAK inh conf
Clc1ccc(Cn2c(-c3cccnc3Cl)nc3ccccc32)c(Cl)c1 | - | - | - | - | - | - | .
CC(Oc1ccc(Cl)cc1)C(=O)N/N=C/c1ccsc1 (stereo not given) | . | . | . | - | . | . | .
COCCCNc1c2c3c(cccc3[nH]c1=O)C(=O)c1ccccc1-2 | 141.1[fluorescence artefact?] | - | - | - | - | 20.3 | -
Cc1cc(Br)c2c(c1)C(O)(N1CCCCC1C)C(=O)N2 (stereo not given) | . | . | . | - | . | . | .
COc1ccc(-c2cn[nH]c2N)c(OC)c1 | - | - | - | - | - | 30.6 | -
COC(=O)c1ccccc1NC(=O)c1cccc(COc2ccccc2Cl)c1 | - | - | - | - | - | 22.9 | -
O=C(Nc1ccc(N2CCOCC2)cc1)c1ccc2nc(-c3ccco3)c(-c3ccco3)nc2c1 | - | - | - | - | - | - | .
Cc1cc(/C=C2/SC(=S)N(c3ccc([N+](=O)[O-])cc3)C2=O)c(C)n1-c1cccnc1 | . | . | . | - | . | . | .
CCCCn1c(SCC(=O)Nc2cc(C(F)(F)F)cc(C(F)(F)F)c2)nnc1C(CC)N(C)C (stereo not given) | . | . | . | - | . | . | .
CCOC(=O)c1cnc2c(-c3ccccc3)cnn2c1N | - | - | - | - | - | 29.1 | -
N#C/C(=N\Nc1c(Cl)cccc1Cl)C(=O)NN | - | - | - | - | - | 45.3 | 33.0
Cc1ccc(NC(=O)COC(=O)c2cccc3c(=O)c(C)c(-c4ccccc4)oc23)cc1 | . | . | . | - | . | . | .
